Measurements from PMC11904594 (Current Research in Microbial Sciences, 2025).
In brackets after ≈: the same amount, converted by molar mass.

Tests used:
[1] = test system: P. aeruginosa (ST175–1); assay: Minimum bactericidal concentration; type: cell-based, Pseudomonas aeruginosa; conditions: lowest concentration reducing at least 99.9 % of growth, plated on LB, 37 °C, 24 h, triplicate
[2] = test system: 11 bacterial strains (S. aureus, P. aeruginosa, A. baumannii, K. pneumoniae, E. coli); assay: Antimicrobial activity screening, summary over groups of strains; type: cell-based; conditions: 50 µg/ml screen; all strains, Gram-negative and Gram-positive
[3] = test system: E. coli ATCC 25,922; assay: MIC, broth microdilution; type: cell-based, Escherichia coli; conditions: MHB II, 10^6 CFU/ml, 37 °C, 24 h, triplicate
Summary of the method: (§1)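 Broth microdilution per CLSI. Strains were freshly plated on LB agar from glycerol stocks; the colistin-resistant lpxD mutant was plated on LB with 10 µg/ml colistin. Inoculum was 10^6 CFU/ml in Mueller Hinton broth II with two-fold dilutions of test compound from 100 to 0.10 µg/ml, incubated at 37 °C for 24 h. MIC was the lowest concentration with no growth.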

[4] = test system: A. baumannii Ab-1; assay: Minimum bactericidal concentration; type: cell-based, Acinetobacter baumannii; conditions: lowest concentration reducing at least 99.9 % of growth, plated on LB, 37 °C, 24 h, triplicate
[5] = test system: P. aeruginosa ST175–1; assay: Inhibition of biofilm formation; type: cell-based, Pseudomonas aeruginosa; conditions: ¼ MIC
Summary of the method: (§2)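 Medium was discarded, wells washed with PBS, and biofilm stained with 1 % crystal violet for 15 min at room temperature. After two PBS washes, stain was eluted in 70 % ethanol and read at 595 nm. SBF = (OD595 − OD595 […])/OD600: weak ≤0.5, moderate 0.5–1, strong >1. Triplicate; Kruskal-Wallis with Dunn's test.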

[6] = test system: A. baumannii ATCC 19,606; assay: MIC, broth microdilution; type: cell-based, Acinetobacter baumannii; conditions: MHB II, 10^6 CFU/ml, 37 °C, 24 h, triplicate
Summary of the method: as §1

[7] = test system: A. baumannii IB010; assay: MIC, broth microdilution; type: cell-based, Acinetobacter baumannii; conditions: MHB II, 10^6 CFU/ml, 37 °C, 24 h, triplicate
Summary of the method: as §1

[8] = test system: A. baumannii Ab-1; assay: Inhibition of biofilm formation; type: cell-based, Acinetobacter baumannii; conditions: ¼ MIC
Summary of the method: as §2

[9] = test system: E. coli ESBL 1057.1; assay: MIC, broth microdilution; type: cell-based, Escherichia coli; conditions: MHB II, 10^6 CFU/ml, 37 °C, 24 h, triplicate
Summary of the method: as §1

[10] = test system: E. coli ATCC 25,922; assay: Inhibition of biofilm formation; type: cell-based, Escherichia coli; conditions: ¼ MIC
Summary of the method: as §2

[11] = test system: K. pneumoniae CG258; assay: Time-kill assay; type: cell-based, Klebsiella pneumoniae; conditions: peptide at 2× MIC
Summary of the method: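 Broth without compound was the growth control. Samples taken at 0, 3, 6 and 24 h were diluted and plated on MH II agar for CFU counts. Each curve was run at least in duplicate.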

[12] = test system: S. aureus ATCC 29,213; assay: Minimum bactericidal concentration; type: cell-based, Staphylococcus aureus; conditions: lowest concentration reducing at least 99.9 % of growth, plated on LB, 37 °C, 24 h, triplicate
[13] = test system: 11 bacterial strains; assay: MBC, summary over all strains; type: cell-based; conditions: highest value over all strains, converted to molar
Summary of the method: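 The no-peptide growth well, serially diluted and plated, served as reference. Percent growth was calculated from CFU counts; MBC was the lowest concentration giving ≥99.9 % reduction (CLSI). Triplicate.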

[14] = test system: A. baumannii ATCC 19,606; assay: Inhibition of biofilm formation; type: cell-based, Acinetobacter baumannii; conditions: ¼ MIC
Summary of the method: as §2

[15] = test system: A. baumannii ATCC 19,606; assay: Minimum bactericidal concentration; type: cell-based, Acinetobacter baumannii; conditions: lowest concentration reducing at least 99.9 % of growth, plated on LB, 37 °C, 24 h, triplicate
[16] = test system: S. aureus ATCC 29,213; assay: MIC, broth microdilution; type: cell-based, Staphylococcus aureus; conditions: MHB II, 10^6 CFU/ml, 37 °C, 24 h, triplicate
Summary of the method: as §1

[17] = test system: S. aureus MRSA USA 300; assay: Minimum bactericidal concentration; type: cell-based, Staphylococcus aureus; conditions: lowest concentration reducing at least 99.9 % of growth, plated on LB, 37 °C, 24 h, triplicate
[18] = test system: A. baumannii IB010; assay: Minimum bactericidal concentration; type: cell-based, Acinetobacter baumannii; conditions: lowest concentration reducing at least 99.9 % of growth, plated on LB, 37 °C, 24 h, triplicate
[19] = test system: P. aeruginosa ATCC 27,853; assay: MIC, broth microdilution; type: cell-based, Pseudomonas aeruginosa; conditions: MHB II, 10^6 CFU/ml, 37 °C, 24 h, triplicate
Summary of the method: as §1

[20] = test system: K. pneumoniae ATCC 43,816; assay: Minimum bactericidal concentration; type: cell-based, Klebsiella pneumoniae; conditions: lowest concentration reducing at least 99.9 % of growth, plated on LB, 37 °C, 24 h, triplicate
[21] = test system: P. aeruginosa ATCC 27,853; assay: Minimum bactericidal concentration; type: cell-based, Pseudomonas aeruginosa; conditions: lowest concentration reducing at least 99.9 % of growth, plated on LB, 37 °C, 24 h, triplicate
[22] = test system: P. aeruginosa (ST175–1); assay: MIC, broth microdilution; type: cell-based, Pseudomonas aeruginosa; conditions: MHB II, 10^6 CFU/ml, 37 °C, 24 h, triplicate
Summary of the method: as §1

[23] = Stability in human serum; type: in vitro ADME; conditions: 25 % (v/v)
Summary of the method: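 Test compound was added to RPMI with human serum pre-equilibrated at 37 °C, giving 333.33 µM final compound and 25 % (v/v) final serum. Mixtures were stirred at 37 °C for 10, 30, 45 or 60 min. Proteins were precipitated with 96 % ethanol, cooled at 4 °C for 15 min and spun at 14,000 g. Supernatants were run on C18 RP-HPLC (TFA/CH3CN gradient, 220 nm); degradation was taken from loss of native peak area. Duplicate.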

[24] = test system: S. aureus MRSA USA 300; assay: MIC, broth microdilution; type: cell-based, Staphylococcus aureus; conditions: MHB II, 10^6 CFU/ml, 37 °C, 24 h, triplicate
Summary of the method: as §1

[25] = test system: Galleria mellonella larvae; assay: In vivo toxicity in Galleria mellonella larvae; conditions: G. mellonella larvae, 50 µg/larvae (10 μl of 5 mg/ml), 30 °C, N=10 per group
Summary of the method: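 Sixth-instar Galleria mellonella larvae (200–300 mg) were held in sawdust at 4 °C until use. Groups of ten were injected with 10 μl of test compound, colistin or 0.9 % NaCl saline control into the second rear proleg, then kept at 30 °C.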

[26] = test system: K. pneumoniae ATCC 43,816; assay: MIC, broth microdilution; type: cell-based, Klebsiella pneumoniae; conditions: MHB II, 10^6 CFU/ml, 37 °C, 24 h, triplicate
Summary of the method: as §1

[27] = test system: K. pneumoniae CG258; assay: Minimum bactericidal concentration; type: cell-based, Klebsiella pneumoniae; conditions: lowest concentration reducing at least 99.9 % of growth, plated on LB, 37 °C, 24 h, triplicate
[28] = test system: A. baumannii Ab-1; assay: MIC, broth microdilution; type: cell-based, Acinetobacter baumannii; conditions: MHB II, 10^6 CFU/ml, 37 °C, 24 h, triplicate
Summary of the method: as §1

[29] = test system: E. coli ATCC 25,922; assay: Minimum bactericidal concentration; type: cell-based, Escherichia coli; conditions: lowest concentration reducing at least 99.9 % of growth, plated on LB, 37 °C, 24 h, triplicate
[30] = test system: E. coli ESBL 1057.1; assay: Minimum bactericidal concentration; type: cell-based, Escherichia coli; conditions: lowest concentration reducing at least 99.9 % of growth, plated on LB, 37 °C, 24 h, triplicate
[31] = test system: K. pneumoniae ATCC 43,816; assay: Inhibition of biofilm formation; type: cell-based, Klebsiella pneumoniae; conditions: ¼ MIC
Summary of the method: as §2

[32] = test system: K. pneumoniae CG258; assay: MIC, broth microdilution; type: cell-based, Klebsiella pneumoniae; conditions: MHB II, 10^6 CFU/ml, 37 °C, 24 h, triplicate
Summary of the method: as §1

Q: For `CC[C@H](C)[C@H](NC(=O)[C@H](CCCCN)NC(=O)[C@H](CCCCN)NC(=O)[C@H](Cc1ccccc1)NC(=O)[C@H](CC(C)C)NC(=O)[C@H](CCCCN)NC(=O)[C@@H](N)CCCCN)C(=O)N[C@@H](CC(C)C)C(=O)N[C@@H](CCCCN)C(=O)N[C@@H](Cc1ccccc1)C(=O)N[C@@H](CC(C)C)C(N)=O` [BP76], which MBC [1] is on record?
A: Its MBC is 50 µg/mL (≈ 35.6 µM).

Q: What about the “growth inhibition of all the strains” value [2] of the same molecule?
A: Its value is “≈ 90%”.

Q: And the MIC [3]?
A: The MIC was 6.25 µg/mL (≈ 4.45 µM).

Q: And the MBC [4]?
A: Its MBC is 12.5 µg/mL (≈ 8.9 µM).

Q: And the “SBF index compared to BP607” value [5]?
A: The value was “reduced SBF indices compared to BP607”.

Q: What about the MIC [6] of the same molecule?
A: Its MIC is 6.25 µg/mL (≈ 4.45 µM).

Q: And the MIC [7]?
A: Its MIC is 25 µg/mL (≈ 17.8 µM).

Q: What about the “SBF index compared to BP607” value [8] of the same molecule?
A: The value was “reduced SBF indices compared to BP607”.

Q: What about the MIC [9] of the same molecule?
A: Its MIC is 12.5 µg/mL (≈ 8.9 µM).

Q: And the production of biofilm [10]?
A: The production of biofilm was “reduced production of biofilm”.

Q: What about the “bactericidal activity in time-kill assay” value ([11]; 6 h) of the same molecule?
A: The value was “able to reduce growth to bactericidal level”.

Q: What about the “bactericidal activity in time-kill assay” value ([11]; 24 h) of the same molecule?
A: The value was “not at 24 h”.

Q: And the MBC [12]?
A: Its MBC is 25 µg/mL (≈ 17.8 µM).

Q: What about the “highest MBC observed” value [13] of the same molecule?
A: Its value is 40 µM.

Q: What about the “SBF index compared to BP607” value [14] of the same molecule?
A: The value was “reduced SBF indices compared to BP607”.

Q: What about the MBC [15] of the same molecule?
A: Its MBC is 6.25 µg/mL (≈ 4.45 µM).

Q: What about the MIC [16] of the same molecule?
A: The MIC was 25 µg/mL (≈ 17.8 µM).

Q: What about the MBC [17] of the same molecule?
A: Its MBC is 50 µg/mL (≈ 35.6 µM).

Q: And the MBC [18]?
A: Its MBC is 25 µg/mL (≈ 17.8 µM).

Q: And the MIC [19]?
A: The MIC was 50 µg/mL (≈ 35.6 µM).

Q: And the MBC [20]?
A: The MBC was 12.5 µg/mL (≈ 8.9 µM).

Q: What about the MBC [21] of the same molecule?
A: The MBC was 50 µg/mL (≈ 35.6 µM).

Q: And the MIC [22]?
A: The MIC was 50 µg/mL (≈ 35.6 µM).

Q: What about the remaining at 1 h, 333.33 µM [23] of the same molecule?
A: The remaining at 1 h, 333.33 µM was 15%.

Q: What about the MIC [24] of the same molecule?
A: The MIC was 50 µg/mL (≈ 35.6 µM).

Q: And the “survival after 24h” value [25]?
A: The value was 100%.

Q: What about the MIC [26] of the same molecule?
A: The MIC was 12.5 µg/mL (≈ 8.9 µM).

Q: What about the MBC [27] of the same molecule?
A: Its MBC is 6.25 µg/mL (≈ 4.45 µM).

Q: And the MIC [28]?
A: Its MIC is 12.5 µg/mL (≈ 8.9 µM).

Q: What about the MBC [29] of the same molecule?
A: The MBC was 6.25 µg/mL (≈ 4.45 µM).

Q: What about the MBC [30] of the same molecule?
A: The MBC was 12.5 µg/mL (≈ 8.9 µM).

Q: And the “SBF index compared to BP607” value [31]?
A: Its value is “reduced SBF indices compared to BP607”.

Q: And the MIC [32]?
A: Its MIC is 6.25 µg/mL (≈ 4.45 µM).
